Measured values reported in ChEMBL document CHEMBL3576825, “Antineoplastic agents. 600. From the South Pacific Ocean to the silstatins” (J Nat Prod, 2015).

What was measured:
SF-268 = test: Cytotoxicity against human SF268 cells after 48 hrs by sulforhodamine B assay; format: functional; details: SF-268, 48 h
In short: (§1)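 NCI standard SRB protocol. Cells were seeded in 5% FBS/RPMI-1640 and incubated 24 h, then given serial dilutions of compound for 48 h. Plates were fixed with trichloroacetic acid, stained with sulforhodamine B and read by microplate reader. GI50, the concentration giving a 50% reduction in net protein increase, was calculated from optical density data.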

[1] = Cytotoxicity against human BxPC3 cells after 48 hrs by sulforhodamine B assay; format: functional; details: BXPC-3, 48 h; in short: as §1
NCI-H460 = test: Cytotoxicity against human NCI-H460 cells after 48 hrs by sulforhodamine B assay; format: functional; details: NCI-H460, 48 h; in short: as §1
DU-145 = test: Cytotoxicity against human DU145 cells after 48 hrs by sulforhodamine B assay; format: functional; details: DU-145, 48 h; in short: as §1
MCF7 = test: Cytotoxicity against human MCF7 cells after 48 hrs by sulforhodamine B assay; format: functional; details: MCF7, 48 h; in short: as §1
[2] = Cytotoxicity against human KM20L2 cells after 48 hrs by sulforhodamine B assay; format: functional; details: KM-20L2, 48 h; in short: as §1
[3] = Cytotoxicity against human MCF10A cells after 48 hrs by sulforhodamine B assay; format: cell-based, MCF-10A
[4] = Cytotoxicity against human CRL2221 cells after 48 hrs by sulforhodamine B assay; format: cell-based

SMILES | GI50 (SF-268) | GI50 [1] | GI50 (NCI-H460) | GI50 (DU-145) | GI50 (MCF7) | GI50 [2] | GI50 at 48 h [3] | GI50 at 48 h [4]
CC(C)[C@@H]1NC(=O)[C@H](C)OC(=O)[C@@H](C(C)C)NC(=O)[C@@H](CC2CCCCC2)OC(=O)[C@H](C(C)C)NC(=O)[C@H](C)OC(=O)[C@@H](C(C)C)NC(=O)[C@@H](CC2CCCCC2)OC(=O)[C@H](Cc2ccc(O)cc2)NC(=O)[C@H](C)OC(=O)[C@@H](C(C)C)NC(=O)[C@@H](CC2CCCCC2)OC1=O | 37.4 nM | 396 nM | 239 nM | 164 nM | 89.7 nM | 67.3 nM |  | 
CC(C)[C@@H]1NC(=O)[C@H](C)OC(=O)[C@@H](C(C)C)NC(=O)[C@@H](CC2CCCCC2)OC(=O)[C@H](C(C)C)NC(=O)[C@H](C)OC(=O)[C@@H](C(C)C)NC(=O)[C@@H](CC2CCCCC2)OC(=O)[C@H](C(C)C)NC(=O)[C@H](C)OC(=O)[C@@H](C(C)C)NC(=O)[C@@H](CC2CCCCC2)OC1=O | 63.6 nM | 392 nM | 314 nM | 173 nM | 141 nM | 141 nM |  | 
CC(C)[C@@H]1NC(=O)[C@H](C)OC(=O)[C@@H](C(C)C)NC(=O)[C@@H](CC2CCCCC2)OC(=O)[C@H]([C@@H](C)O)NC(=O)[C@H](C)OC(=O)[C@@H](C(C)C)NC(=O)[C@@H](CC2CCCCC2)OC(=O)[C@H](C(C)C)NC(=O)[C@H](C)OC(=O)[C@@H](C(C)C)NC(=O)[C@@H](CC2CCCCC2)OC1=O | 3.4 nM | 24 nM | 16 nM | 3.9 nM | 2.4 nM | 3.4 nM |  | 
CC(C)C[C@H]1OC(=O)[C@H](C(C)C)NC(=O)[C@H](C)OC(=O)[C@@H](C(C)C)NC(=O)[C@@H](CC2CCCCC2)OC(=O)[C@H]([C@@H](C)O)NC(=O)[C@H](C)OC(=O)[C@@H](C(C)C)NC(=O)[C@@H](CC(C)C)OC(=O)[C@H](C(C)C)NC(=O)[C@H](C)OC(=O)[C@@H](C(C)C)NC1=O | 2.6 nM | 3.2 nM | 3.3 nM | 2.5 nM | 1.5 nM | 1.7 nM | 3.35 nM | 3.35 nM
CC(C)[C@@H]1NC(=O)[C@H](C)OC(=O)[C@@H](C(C)C)NC(=O)[C@@H](CC2CCCCC2)OC(=O)[C@H]([C@@H](C)OC(C)(C)C)NC(=O)[C@H](C)OC(=O)[C@@H](C(C)C)NC(=O)[C@@H](CC2CCCCC2)OC(=O)[C@H](C(C)C)NC(=O)[C@H](C)OC(=O)[C@@H](C(C)C)NC(=O)[C@@H](CC2CCCCC2)OC1=O | 56.3 nM | 135 nM | 240 nM | 90 nM | 56.3 nM | 60 nM |  | 
CC(C)C[C@H]1OC(=O)[C@H](C(C)C)NC(=O)[C@H](C)OC(=O)[C@@H](C(C)C)NC(=O)[C@@H](CC2CCCCC2)OC(=O)[C@H]([C@@H](C)OC(=O)CCCN(C)C(=O)OCc2ccc(O[C@@H]3O[C@H](C(=O)O)[C@@H](O)[C@H](O)[C@H]3O)c([N+](=O)[O-])c2)NC(=O)[C@H](C)OC(=O)[C@@H](C(C)C)NC(=O)[C@@H](CC(C)C)OC(=O)[C@H](C(C)C)NC(=O)[C@H](C)OC(=O)[C@@H](C(C)C)NC1=O | 30 nM | 120 nM | 42 nM | 78.1 nM | 18.6 nM | 24 nM | 150 nM | 30 nM
CC(C)C[C@H]1OC(=O)[C@H](C(C)C)NC(=O)[C@H](C)OC(=O)[C@@H](C(C)C)NC(=O)[C@@H](CC(C)C)OC(=O)[C@H](C(C)C)NC(=O)[C@H](C)OC(=O)[C@@H](C(C)C)NC(=O)[C@@H](CC2CCCCC2)OC(=O)[C@H](Cc2ccc(O)cc2)NC(=O)[C@H](C)OC(=O)[C@@H](C(C)C)NC1=O | 2.4 nM | 4.8 nM | 3.2 nM | 4.3 nM | 0.88 nM | 1.7 nM |  | 
CC(C)C[C@H]1OC(=O)[C@H](C(C)C)NC(=O)[C@H](C)OC(=O)[C@@H](C(C)C)NC(=O)[C@@H](CC(C)C)OC(=O)[C@H](C(C)C)NC(=O)[C@H](C)OC(=O)[C@@H](C(C)C)NC(=O)[C@@H](CC(C)C)OC(=O)[C@H](C(C)C)NC(=O)[C@H](C)OC(=O)[C@@H](C(C)C)NC1=O | 0.18 nM | 0.69 nM | 0.61 nM | 0.36 nM | 0.095 nM | 0.14 nM |  | 
CC[C@H](C)[C@H]1OC(=O)[C@H](C(C)C)NC(=O)[C@H](C)OC(=O)[C@@H](C(C)C)NC(=O)[C@@H]([C@@H](C)CC)OC(=O)[C@H](C(C)C)NC(=O)[C@H](C)OC(=O)[C@@H](C(C)C)NC(=O)[C@@H](CC(C)C)OC(=O)[C@H](C(C)C)NC(=O)[C@H](C)OC(=O)[C@@H](C(C)C)NC1=O | 1.6 nM | 0.29 nM | 0.39 nM | 0.75 nM | 0.27 nM | 0.23 nM |  | 
CC[C@H](C)[C@H]1OC(=O)[C@H](C(C)C)NC(=O)[C@H](C)OC(=O)[C@@H](C(C)C)NC(=O)[C@@H]([C@@H](C)CC)OC(=O)[C@H](C(C)C)NC(=O)[C@H](C)OC(=O)[C@@H](C(C)C)NC(=O)[C@@H]([C@@H](C)CC)OC(=O)[C@H](C(C)C)NC(=O)[C@H](C)OC(=O)[C@@H](C(C)C)NC1=O [BACILLISTATIN 1] | 0.39 nM | 0.82 nM | 1.2 nM | 1.3 nM | 0.53 nM | 0.75 nM |  | 
CC(C)C[C@H]1OC(=O)[C@H](Cc2ccc(O)cc2)NC(=O)[C@H](C)OC(=O)[C@@H](C(C)C)NC(=O)[C@@H](CC(C)C)OC(=O)[C@H](C(C)C)NC(=O)[C@H](C)OC(=O)[C@@H](C(C)C)NC(=O)[C@@H](CC(C)C)OC(=O)[C@H](C(C)C)NC(=O)[C@H](C)OC(=O)[C@@H](C(C)C)NC1=O | 3.3 nM | 4.1 nM | 3 nM | 4.2 nM | 1.3 nM | 0.9 nM |  | 
CC(C)[C@@H]1NC(=O)[C@H](C)OC(=O)[C@@H](C(C)C)NC(=O)[C@@H](CC2CCCCC2)OC(=O)[C@H](C(C)C)NC(=O)[C@H](C)OC(=O)[C@@H](C(C)C)NC(=O)[C@@H](CC2CCCCC2)OC(=O)[C@H](Cc2ccc(OC(C)(C)C)cc2)NC(=O)[C@H](C)OC(=O)[C@@H](C(C)C)NC(=O)[C@@H](CC2CCCCC2)OC1=O | > 717 nM | > 717 nM | > 717 nM | > 717 nM | > 717 nM | > 717 nM |  | 
CC(C)C[C@H]1OC(=O)[C@H](C(C)C)NC(=O)[C@H](C)OC(=O)[C@@H](C(C)C)NC(=O)[C@@H](CC(C)C)OC(=O)[C@H](C(C)C)NC(=O)[C@H](C)OC(=O)[C@@H](C(C)C)NC(=O)[C@@H](CC2CCCCC2)OC(=O)[C@H](Cc2ccc(OC(C)(C)C)cc2)NC(=O)[C@H](C)OC(=O)[C@@H](C(C)C)NC1=O | 46 nM | 68 nM | 91 nM | 30 nM | 24 nM | 40 nM |  | 
CC(C)C[C@H]1OC(=O)[C@H](Cc2ccc(OC(C)(C)C)cc2)NC(=O)[C@H](C)OC(=O)[C@@H](C(C)C)NC(=O)[C@@H](CC(C)C)OC(=O)[C@H](C(C)C)NC(=O)[C@H](C)OC(=O)[C@@H](C(C)C)NC(=O)[C@@H](CC(C)C)OC(=O)[C@H](C(C)C)NC(=O)[C@H](C)OC(=O)[C@@H](C(C)C)NC1=O | 2 nM | 24 nM | 23 nM | 8.6 nM | 3.3 nM | 3.8 nM |  | 
CC(C)C[C@H]1OC(=O)[C@H](C(C)C)NC(=O)[C@H](C)OC(=O)[C@@H](C(C)C)NC(=O)[C@@H](CC2CCCCC2)OC(=O)[C@H]([C@@H](C)OC(C)(C)C)NC(=O)[C@H](C)OC(=O)[C@@H](C(C)C)NC(=O)[C@@H](CC(C)C)OC(=O)[C@H](C(C)C)NC(=O)[C@H](C)OC(=O)[C@@H](C(C)C)NC1=O | 3.2 nM | 18 nM | 7.2 nM | 5.6 nM | 0.79 nM | 1.9 nM |  | 
CC(C)C[C@H]1OC(=O)[C@H](C(C)C)NC(=O)[C@H](C)OC(=O)[C@@H](C(C)C)NC(=O)[C@@H](CC(C)C)OC(=O)[C@H]([C@@H](C)O)NC(=O)[C@H](C)OC(=O)[C@@H](C(C)C)NC(=O)[C@@H](CC(C)C)OC(=O)[C@H](C(C)C)NC(=O)[C@H](C)OC(=O)[C@@H](C(C)C)NC1=O | 2.7 nM | 3.5 nM | 2.8 nM | 5.2 nM | 1.9 nM | 2.9 nM |  | 
